The subject of experiment [1] is PC-12. Description: Neuroprotective activity against Abeta1-42 induced rat PC12 cells assessed as reduction in LDH release at 10 uM preincubated for 3 hrs followed by Abeta1-42 induction and measured after 24 hrs by LDH release assay. It counts as functional, cell-based. Particulars: time 27.0 hrs. In outline: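 PC12 cells were pretreated 3 h with 10 μM, then incubated 24 h with or without 10 μM Aβ1–42. LDH released into the supernatant was measured.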
In general terms: Release of lactate dehydrogenase indicates damage to the cell membrane.

Experiment [2] relates to PC-12. The experiment in a line: Induction of apoptosis in Abeta1-42 induced rat PC12 cells assessed as viable cell at 10 uM preincubated for 3 hrs followed by Abeta1-42 induction and measured after 24 hrs by Annexin V-FITC/PI staining based flow cytometry analysis (reference value: 97.8%). It is filed as functional. Particulars: time 27 hrs. (In flow cytometry, cells or beads pass a laser one at a time.)

The test system of experiment [3] is PC-12. The experiment in a line: Induction of apoptosis in Abeta1-42 induced rat PC12 cells assessed as necrosis at 10 uM preincubated for 3 hrs followed by Abeta1-42 induction and measured after 24 hrs by Annexin V-FITC/PI staining based flow cytometry analysis (reference value: 0.0%). It is filed as functional. Particulars: time 27 hrs.
The subject of experiment [4] is PC-12. The experiment in a line: Neuroprotective activity in Abeta1-42 induced rat PC12 cells assessed as decrease in cleaved caspase-3 level at 10 uM preincubated for 3 hrs followed by Abeta1-42 induction and measured after 24 hrs. Particulars: time 27.0 hrs. It is filed as functional, cell-based. In a few lines: (§1)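 Aβ1–42 challenge in PC12 cells was 10 μM for 24 h after 3 h pretreatment at 10 μM. SP600125 (1.25 μM) was added 0.5 h before pretreatment where used. Cells were lysed in RIPA and protein measured by BCA. Blotting used PVDF transfer, 5% BSA/TBST block for 2 h, primaries 1:1000 overnight at 4 °C, and HRP secondary for 2 h. Bcl-2/Bax ratio and band intensities were quantified.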

Experiment [5] relates to PC-12. The experiment in a line: Neuroprotective activity against Abeta1-42 induced rat PC12 cells assessed as reduction in ROS level at 10 uM preincubated for 3 hrs followed by Abeta1-42 induction and measured after 24 hrs by y DCFH2-DA probe based analysis. It is filed as functional, cell-based. Particulars: time 27.0 hrs. In outline:
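PC12 cells were pretreated 3 h at 10 μM, then given 10 μM Aβ1–42 for 24 h. Cells were loaded with DCFH-DA 10 μM in FBS-free DMEM for 30 min in the dark and washed. Fluorescence was read at Ex 488/Em 525 nm.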

The subject of experiment [6] is PC-12. The experiment in a line: Neuroprotective activity against in Abeta1-42 induced rat PC12 cells assessed as effect on P38MAPK protein level at 10 uM preincubated for 3 hrs followed by Abeta1-42 induction and measured after 24 hrs by Western blot analysis. It is filed as functional, cell-based. Particulars: time 27.0 hrs. In outline: as §1
In general terms: In western blotting, separated proteins are transferred to a membrane and probed.

Experiment [7] concerns PC-12. Description: Neuroprotective activity against Abeta1-42 induced rat PC12 cells assessed as effect on Bcl2/Bax ratio level at 10 uM preincubated for 3 hrs followed by Abeta1-42 induction and measured after 24 hrs in the presence of SP600125 by Western blot analysis. It is filed as functional, cell-based. Particulars: time 27.0 hrs. In outline:
as §1

In experiment [8] the test system is PC-12. The experiment in a line: Neuroprotective activity against in Abeta1-42 induced rat PC12 cells assessed as effect on cleaved caspase-3 level at 10 uM preincubated for 3 hrs followed by Abeta1-42 induction and measured after 24 hrs in the presence of SP600125 by Western blot analysis. It counts as functional, cell-based. Particulars: time 27.0 hrs. In outline:
as §1

For experiment [9], the system named is Mus musculus. The experiment in a line: Anti-alzheimer activity against APP/PS1 dE9 double transgenic mouse model assessed as increase in platform crossings at 10 mg/kg, ip administered once daily for 30 consecutive days […] by morris water maze test. It counts as functional, organism-based. In a few lines:
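Female APP/PS1 mice, 10 months old, about 30 g, 10 per group. Dosing was intraperitoneal in 1× PBS, once daily for one month (1 or 10 mg/kg test; 5 mg/kg donepezil). WT and untreated APP/PS1 controls got PBS. Morris water maze: training days 1–4, averaged escape latency. Day-5 probe trial ran 60 s with the platform removed, recording platform crossings and time per quadrant. Mean ± SEM.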

Experiment [10] has as its system Mus musculus. The experiment in a line: Anti-alzheimer activity in hippocampus of APP/PS1 dE9 double transgenic mouse model assessed as reduction in glial cell aggregation at 1 to 10 mg/kg, ip administered once daily for 30 consecutive days by immunofluorescence staining. It is filed as functional, organism-based. The following applies: dose 1-10 mg/kg, time 30.0 day. In outline:
(§2)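 Brains from dosed female APP/PS1 mice (10 months) were fixed in 4% paraformaldehyde at 4 °C for 24–48 h, taken through a sucrose gradient and OCT, and cut into 15 μm sections. Sections were permeabilized with 0.3% Triton X-100, blocked in 10% BSA for 1 h, and incubated with primary antibody overnight at 4 °C (1:200). Secondary was 1:500 for 1 h at 25 °C, with DAPI counterstain and confocal imaging, in triplicate.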

For experiment [11], the system named is Mus musculus. The experiment in a line: Anti-alzheimer activity in hippocampus of APP/PS1 dE9 double transgenic mouse model assessed as reduction in amyloid beta plaque deposition at 1 to 10 mg/kg, ip administered once daily for 30 consecutive days by immunofluorescence staining. It is filed as functional, organism-based. The following applies: dose 1-10 mg/kg, time 30.0 day. In a few lines: as §2

The test system of experiment [12] is Mus musculus. Description: Anti-alzheimer activity in hippocampus of APP/PS1 dE9 double transgenic mouse model assessed as reduction in APP/beta-amyloid level at 10 mg/kg, ip administered once daily for 30 consecutive days by Western blot analysis. It is filed as functional, organism-based. The following applies: time 30.0 day. In outline:
(§3)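 Hippocampal homogenates from dosed APP/PS1 mice were extracted in RIPA and protein measured by BCA. Samples were run by SDS electrophoresis, transferred to 0.22 μm PVDF for 90 min, blocked with 5% BSA in TBST for 2 h at RT, and probed with primaries 1:1000 overnight at 4 °C. HRP secondary was applied for 2 h at RT.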

Experiment [13] concerns Mus musculus. The experiment in a line: Anti-alzheimer activity in hippocampus of APP/PS1 dE9 double transgenic mouse model assessed as increase in the level of PSD95 at 10 mg/kg, ip administered once daily for 30 consecutive days by Western blot analysis. It counts as functional, organism-based. The following applies: time 30.0 day. In outline: as §3
Experiment [14] deals with Mus musculus. The experiment in a line: Anti-alzheimer activity in hippocampus of APP/PS1 dE9 double transgenic mouse model assessed as increase in […] at 1 to 10 mg/kg, ip administered once daily for 30 consecutive days […]. It is filed as functional, organism-based. The following applies: dose 1-10 mg/kg, time 30.0 day. In outline:
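Hippocampal tissue from dosed APP/PS1 mice was lysed in RIPA. SOD activity was read by WST-8/xanthine oxidase formazan kit assay and MDA by lipid peroxidation kit, with absorbance on a microplate reader.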

In experiment [15] the test system is Mus musculus. Description: Anti-alzheimer activity in hippocampus of APP/PS1 dE9 double transgenic mouse model assessed as increase in the level of Bcl-2 at 10 mg/kg, ip administered once daily for 30 consecutive days by Western blot analysis. Particulars: time 30.0 day. It counts as functional, organism-based. In outline: as §3
In experiment [16] the test system is PC-12. Description: Neuroprotective activity against Abeta1-42 induced rat PC12 cells assessed as increase in cell viability at 10 uM preincubated for 3 hrs followed by Abeta1-42 induction and measured after 24 hrs by MTT assay. It counts as functional, cell-based. The following applies: time 27.0 hrs. In outline:
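PC12 cells were seeded at 5×10^3/well and pretreated 3 h with test compound (range or 10 μM), with or without SP600125 1.25 μM for 0.5 h beforehand. Cells were then exposed to 10 μM Aβ1–42 oligomers for 24 h. MTT 0.5 mg/mL was added for 3–4 h, formazan dissolved in DMSO, and absorbance read at 570 nm. Viability is given as % of control.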

SMILES strings stand for the structures. Active and inactive are the calls of the source. The calls are words filed in the database; no cut-off is given here.

On to `C=C[C@@]1(C)Cc2occ(C)c2[C@@H]2OC(=O)C(=C)[C@@H]21` [ISOLINDERALACTONE], for which the outcome in the experiment on PC-12 [1], with PC-12 [4], with PC-12 [5], with Mus musculus [9], with Mus musculus [10] and with Mus musculus [11] was Active. In addition, the result with Mus musculus [12], in the experiment with Mus musculus [13], in the experiment with Mus musculus [14], in the experiment with Mus musculus [15] and in the experiment with PC-12 [16] was Active. Also, the Activity is listed as 97.6% in the experiment on PC-12 [2] and 0% in the experiment on PC-12 [3]. Further, the result in the experiment with PC-12 [6], with PC-12 [7] and in the experiment with PC-12 [8] was inactive.

These data come from ChEMBL document CHEMBL5390295, “Isolinderalactone Ameliorates the Pathology of Alzheimer's Disease by Inhibiting the JNK Signaling Pathway” (2023).
